Source: PMC5800424 (Molecular carcinogenesis, 2016)

Columns and labels:
BxPC-3 = assay: MTT proliferation assay, BxPC-3 cells; type: cell-based; conditions: Homo sapiens, BXPC-3, 24 h; for IC20: read-out: Approx. IC20; for IC50: read-out: Approx. IC50
How it was run: (§1)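 Cells were seeded at 4 × 10^3/well in 96-well plates and dosed 24 h later with graded concentrations of test compound for 24 h, with DMSO solvent control. Proliferation was read by modified MTT assay and approximate IC20/IC50 reported; triplicates, three independent experiments. Culture media, all at 37°C/5% CO2, were: BxPC-3 and Capan-2 RPMI/10% FBS; MIA PaCa-2 high-glucose DMEM/10% FBS/5% horse serum; PANC-1 DMEM/10% FBS; HPNE HPNE base medium/5% FBS/EGF.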

Capan-2 [1] = assay: MTT proliferation assay, Capan-2 cells; type: cell-based; conditions: Homo sapiens, Capan-2, 24 h; for IC20: read-out: Approx. IC20; for IC50: read-out: Approx. IC50
How it was run: as §1

HPNE = assay: MTT proliferation assay, HPNE cells; type: cell-based; conditions: Homo sapiens, 24 h; for IC20: read-out: Approx. IC20; for IC50: read-out: Approx. IC50
How it was run: as §1

MIA PaCa-2 = assay: MTT proliferation assay, MIA PaCa-2 cells; type: cell-based; conditions: Homo sapiens, MIA PaCa-2, 24 h; for IC20: read-out: Approx. IC20; for IC50: read-out: Approx. IC50
How it was run: as §1

PANC-1 = assay: MTT proliferation assay, PANC-1 cells; type: cell-based; conditions: Homo sapiens, PANC-1, 24 h; for IC20: read-out: Approx. IC20; for IC50: read-out: Approx. IC50
How it was run: as §1

p105 = assay: Immunoblot analysis of p105; type: cell-based, human; conditions: MIA PaCa-2; 24h; GEM 0.5 μM alone or with Nx 20 μg/mL
How it was run: (§2)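 MIA PaCa-2 cells were exposed for 24 h to medium alone, test extract (20 μg/mL), nucleoside drug (0.5 μM), or both. They were lysed in 2x SDS buffer with protease and phosphatase inhibitors, run on 10% SDS-PAGE and transferred to nitrocellulose. Blocking was 1 h at RT in 5% milk or 5% BSA/TBST, primary antibody 2 h at RT, then HRP secondary 1 h. Detection was ECL; blots are representative of three independent experiments.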

p50 = assay: Immunoblot analysis of p50; type: cell-based, human; conditions: MIA PaCa-2; 24h; GEM 0.5 μM alone or with Nx 20 μg/mL
How it was run: as §2

[2] = tested on: GEM-resistant Capan-2 (GRC) cells; assay: Proliferation assay, GEM-resistant Capan-2; type: cell-based, human; conditions: 24h
How it was run: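 The resistant Capan-2 line was derived by stepwise nucleoside drug exposure: 5 μM for 4 days, 5 μM for 1 week, 7.5 μM for 1 week, each followed by drug-free recovery, then 10 μM for 4 months. It was kept in RPMI/10% FBS plus drug. Resistant and parental cells were treated with graded doses for 24 h, and proliferation was read by MTT; triplicates, three independent experiments.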

[3] = tested on: GEM-resistant BxPC-3 (GRB) cells; assay: Proliferation assay, GEM-resistant BxPC-3; type: cell-based, human; conditions: 24h
Capan-2 [4] = assay: Annexin V apoptosis assay, Capan-2; type: cell-based, human; conditions: 24h, Nx 50 μg/mL, GEM 0.5 μM, alone or in combination
phospho-p65 (pp65) = assay: Immunoblot analysis of pp65; type: cell-based, human; conditions: MIA PaCa-2; 24h; GEM 0.5 μM alone or with Nx 20 μg/mL

Row | IC50 (BxPC-3) | IC50 (MIA PaCa-2) | IC50 (PANC-1) | Structure (SMILES) | IC20 (BxPC-3) | IC20 (Capan-2 [1]) | IC50 (Capan-2 [1]) | IC20 (HPNE) | IC50 (HPNE) | IC20 (MIA PaCa-2) | IC20 (PANC-1) | levels of p105 (p105) | levels of p50 (p50) | proliferation of GRC cells compared to WT parental Capan-2 [2] | proliferation of GRB cells compared to WT parental BxPC-3 [3] | apoptosis induction (Annexin V) (Capan-2 [4]) | levels of pp65 (phospho-p65 (pp65))
1 | ~25 µg/mL | ~25 µg/mL | ~50 µg/mL | COc1ccc2cc3[n+](cc2c1OC)CCc1cc2c(cc1-3)OCO2 [Berberine] | ~5 µg/mL | ~5 µg/mL | ~75 µg/mL | ~5 µg/mL | ~75 µg/mL | ~5 µg/mL | ~2.5 µg/mL | – | – | – | – | – | –
2 | ~25 µg/mL | ~30 µg/mL | ~5 µg/mL | CCCCC[N+]12CCc3cc4c(cc3C1Cc1ccc(OC)c(OC)c1C2)OCO4.[Cl-] (centres unmarked) [Ber 2-4, 9,10-dimethoxy-7-pentyl-5,6,7,8,13,13a-hexahydro-[1,3]dioxolo[4,5-g]isoquinolino[3,2-a]isoquinolin-7-ium chloride] | ~5 µg/mL | ~5 µg/mL | ~75 µg/mL | ~25 µg/mL | ~75 µg/mL | ~10 µg/mL | ~1 µg/mL | – | – | – | – | – | –
3 | – | ~20 µg/mL | ~50 µg/mL | COc1ccc2c(c1OC)C[N+]1(Cc3ccc(Br)cc3)CCc3cc4c(cc3C1C2)OCO4.[Br-] (centres unmarked) [Ber 2-8, 7-(4-bromobenzyl)-9,10-dimethoxy-5,6,7,8,13,13a-hexahydro-[1,3]dioxolo[4,5-g]isoquinolino[3,2-a]isoquinolin-7-ium bromide] | – | – | – | ~25 µg/mL | ~50 µg/mL | ~5 µg/mL | ~5 µg/mL | – | – | – | – | – | –
4 | – | – | – | Nc1ccn([C@@H]2O[C@H](CO)[C@@H](O)C2(F)F)c(=O)n1 [GEM, gemcitabine] | – | – | – | – | – | – | – | induced | induced | significantly higher level of tolerance | significantly higher level of tolerance | did not observe Annexin positive cells | induced
